This is a sample that favours compounds with a hit; in the whole collection about 3.9% have one here.
TAAR1 agonist – human TAAR1 agonists, primary screen, Fluo-8 calcium fluorescence, CHO RD-HGA16 cells. activation, % at 3 µM. 360,000 tested, 0.99% active. AID 624467, 2012. vehicle wells 0%, saturating PEA agonist 100%;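 active = activation above the mean activation of all test compounds in the run plus 3 SD, cut at about 38% in these data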
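Benchmarks: low control DMSO, high control PEA (EC100); System: CHO RD-HGA16 cells carrying human TAAR1 plus Gα16; Detection: Fluo-8 fluorescence, 5 s baseline then 140 s kinetic read; Schedule: 17-24 h plating, Fluo-8 75 min 37 °C, 30 min RT; Read-out basis: % activation from peak over basal fluorescence ratio, DMSO-to-PEA scaled.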
CHRM1 agonist – human M1 muscarinic receptor agonists, primary screen, Fluo-8 calcium fluorescence, CHO-K1 cells, HTS. 360,000 tested, 0.33% active. activation, % at 3 µM. Muscarinic acetylcholine receptor M1 (Homo sapiens), P11229. CHO-K1 hM1, agonist mode; 0% DMSO, 100% acetylcholine EC100;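 active = activation above the run's mean compound activation plus 3 SD, cut at about 16% in these data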;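 note: peak over basal fluorescence ratio within a 140 s kinetic read after compound addition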
Target sequence (P11229 whole entry, looked up): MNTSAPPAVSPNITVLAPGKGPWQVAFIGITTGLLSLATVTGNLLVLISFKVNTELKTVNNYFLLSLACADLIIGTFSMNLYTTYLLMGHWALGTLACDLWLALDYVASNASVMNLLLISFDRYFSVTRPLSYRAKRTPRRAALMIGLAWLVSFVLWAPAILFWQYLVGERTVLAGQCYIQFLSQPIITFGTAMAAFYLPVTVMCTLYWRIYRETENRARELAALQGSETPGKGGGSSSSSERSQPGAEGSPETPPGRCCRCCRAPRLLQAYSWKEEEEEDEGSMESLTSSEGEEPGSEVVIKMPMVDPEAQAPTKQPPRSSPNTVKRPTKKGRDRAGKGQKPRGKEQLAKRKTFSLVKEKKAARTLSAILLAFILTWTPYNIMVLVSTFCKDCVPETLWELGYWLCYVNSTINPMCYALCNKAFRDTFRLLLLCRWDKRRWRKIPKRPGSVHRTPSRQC
M1 antag – human M1 muscarinic receptor antagonists, primary screen, CHO-K1 cells, Fluo-8 calcium fluorescence, 1536-well | CHO-K1 hM1, ACh EC80 antagonist | inhibition, % at 3 µM | 360,000 tested, 1.3% active | AID 588852, 2011;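 active = percent inhibition above its own plate's cutoff, namely the mean of that plate's compound wells plus 3 SD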;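 note: peak over basal fluorescence ratio during 140 s after agonist addition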
M1 PAM – human M1 muscarinic receptor positive allosteric modulators, primary screen, CHO-K1 cells, Fluo-8 calcium fluorescence, 1536-well; Muscarinic acetylcholine receptor M1 (Homo sapiens), P11229; CHO-K1 hM1, ACh EC20; 0% = ACh EC20, 100% = maximal ACh; activation, % at 3 µM; 360,000 tested, 0.088% active; in the data active = activation above about 19%, passing the limit was not always enough
TAAR1 antagonist – human TAAR1 antagonists, primary screen, Fluo-8 calcium fluorescence, CHO RD-HGA16 cells; Trace amine-associated receptor 1 (Homo sapiens), Q96RJ0; antagonist; inhibition, % at 3 µM; 360,000 tested, 1.5% active;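 active = inhibition above a per-plate cutoff, the mean inhibition of test compounds on that plate plus 3 SD, cut at about 49% in these data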
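Test system – hTAAR1-expressing CHO RD-HGA16 cells, Gα16-coupled · Reagent – β-PEA at EC80 concentration, post-compound challenge · Compound dosing – 3 µM, single point · Timing – 140 s kinetic read after compound, 140 s after agonist · Detection – Fluo-8 intracellular calcium dye fluorescence, real-time kinetic reads · Control set – DMSO and EC80 PEA controls · Repeats – n of 1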
m5-HT2A agonist – mouse Htr2a agonists via beta-arrestin recruitment, primary screen, cell-based, luminescence | CHO-K1 mHTR2A beta-arrestin complementation; percent of 30 µM serotonin response | 360,000 tested, 0.66% active | activation, % at 7.6 µM;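 active = activation above a run cutoff, the mean activation of all tested compounds plus 3 SD, cut at about 14% in these data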
Large screens that a line does not name were inactive.

CCC(C(=O)Nc1ccc2c(c1)OCCO2)n1c(=O)[nH]c2ccccc2c1=O (stereo unspecified)	none
C(=C\c1ccccc1)/CN1CCN(C(c2ccccc2)c2nnnn2C2CCCCC2)CC1 (stereo unspecified)	M1 antag 43
O=C(Nc1ccc(Cl)cc1)C1C2CCC3C(CCC21)C3(Cl)Cl (stereo unspecified)	TAAR1 antagonist 56.4
Nc1c(C(=O)CSc2n[nH]c(-c3ccccc3)n2)c(=O)[nH]c(=O)n1C1CC1	M1 PAM 29.2
Cc1cccc(N(C(=O)CNC(=O)c2ccco2)C(C(=O)NCC2CCCO2)c2ccccc2)c1 (stereo unspecified)	M1 antag 23
Cc1cc(NC(=O)CS(=O)(=O)c2cn(Cc3cccc(Br)c3)c3ccccc23)no1	CHRM1 agonist 30
CCC(C)(C)C1CCC2(CC1)NC(=O)N(CC(=O)N1CCN(C(=O)c3ccco3)CC1)C2=O (stereo unspecified)	none
CN(C(=O)C(Cl)Cl)C1CC2C=CC1C2 (stereo unspecified)	none
COC(=O)c1ccc(OCCCCN(C)Cc2ccccc2)cc1	M1 antag 31
Nc1nnnn1CC(=O)N/N=C/c1cccs1	none
Cc1cc(C(=O)CSc2nncs2)c(C)n1-c1c(C)n(C)n(-c2ccccc2)c1=O	M1 antag 54.5
Cc1cc(NCc2ccccc2)nc2ccccc12	TAAR1 agonist 89.0, TAAR1 antagonist 79.4
Cc1ccc(S(=O)(=O)NCCc2ccccc2)cc1	none
CC(=O)N(Cc1ccc(F)cc1)c1cccc(C)c1C	none
O=Cc1cc([N+](=O)[O-])ccc1N1CCN(Cc2ccc3c(c2)OCO3)CC1	M1 antag 35
CC1=C(C(=O)N(C)C)CC(CC(=O)NCCc2ccccn2)C(=O)N1Cc1ccc(F)cc1 (stereo unspecified)	TAAR1 agonist 41.0
Cc1cc(C)c(C)c(C(=O)CSc2nnc(-c3ccc4[nH]c(C)c(C)c4c3)o2)c1C	TAAR1 antagonist 69
COc1ccc(NC(=O)CN(C)C(=O)Cc2c(C)nc3ccccc3c2C)cc1	none
CC1=C(C(=O)N2CCOCC2)CC(CC(=O)NCCc2ccccn2)C(=O)N1Cc1ccccc1 (stereo unspecified)	none
Cn1cnc([N+](=O)[O-])c1Sc1ccc(C(C)(C)C)cc1	TAAR1 agonist 42
Cc1ccc(Sc2c([N+](=O)[O-])c(C)nn2C)cc1	M1 antag 87.9
CC(C)CC(N)c1csc(Nc2ccc(C(=O)c3ccccc3)cc2)n1 (stereo unspecified)	TAAR1 agonist 41
CN(C)S(=O)(=O)c1ccc(-c2csc(N/N=C/c3ccco3)n2)cc1	M1 antag 50.7, TAAR1 antagonist 79.0
CCC(C)[C@H]1CN=C(N)N1CCc1cccc2ccccc12 (stereo partly specified)	M1 antag 38.2
O=C(N/N=C/c1cn(-c2ccccc2)nc1-c1cccs1)c1ccncc1	TAAR1 antagonist 50
CCC1(c2ccc(Cl)cc2)NC(=O)N(Cc2ccc(C(=O)OC)cc2)C1=O (stereo unspecified)	none
Cc1ccccc1CN(C)C(=O)[C@H](Cc1ccccc1)NC(=O)c1ccco1	none
Cc1ccccc1NC(=O)Nc1nc(C(N)C2CCCCC2)cs1 (stereo unspecified)	none
O=C(CCNS(=O)(=O)c1ccc(Br)cc1)NNC(=O)C1COc2ccccc2O1 (stereo unspecified)	none
OCc1ccc2c(c1)c(-c1ccc3c(c1)OCCO3)c(-c1ccccc1)n2-c1ccccc1	TAAR1 antagonist 62
CC1(C)Cc2c(cnn2-c2ccc(F)cc2)C(NC(=O)CCN2CCCCC2=O)C1 (stereo unspecified)	none
CN1CCN(/C=N/c2c(C#N)cnn2-c2ccccc2)CC1	M1 antag 30
COc1cccc(NC(=O)C(c2ccccc2)N2CCCCC2)c1 (stereo unspecified)	M1 antag 50
CC1(C)[C@H]2CC=C(CN3CCC(N4CCC(C(=O)N5CCCC5)CC4)CC3)[C@@H]1C2	M1 antag 62
COC(=O)[C@]12C[C@H](CC(=O)N3CCCC3)C(=O)N(Cc3ccccc3)C1=C[C@H](C1CCCC1)O[C@@H]2C	none (no result: CHRM1 agonist, M1 antag, M1 PAM, m5-HT2A agonist)
Cc1ccc2nc(-c3ccccc3)cc(C(=O)NNC(=O)c3csc(N4CCOCC4)n3)c2c1	TAAR1 antagonist 57
C=CC[C@H](CC(=O)NCCO)C(=O)NC[C@@H](OC(=O)[C@@H](CC=C)Cc1ccc(F)cc1)c1ccccc1	none
S=C1N(c2ccccc2)C(c2ccc(Cl)cc2)N2CCCN12 (stereo unspecified)	M1 antag 95.8
Cc1ccc(S(=O)(=O)Nc2ccc3nc(C)sc3c2)cc1	none (no result: TAAR1 agonist, TAAR1 antagonist)
Cc1noc(C)c1S(=O)(=O)N(C)C[C@H]1Oc2ccc(NC(=O)Cn3cnnn3)cc2C(=O)N([C@H](C)CO)C[C@@H]1C	none
Cc1ccc2c(c1)[C@H]1[C@H](CO2)[C@H](c2ccccc2)[C@]2(C)C(=O)Nc3ccc(Cl)cc3C(=O)N12	M1 antag 35.2
CC1CCCCN1S(=O)(=O)c1cc2c(=O)nc3ccccn3c2cc1Cl (stereo unspecified)	none (no result: CHRM1 agonist, M1 antag, M1 PAM, m5-HT2A agonist)
COc1cccc(Cl)c1NC(=O)N1CCN(c2cc(C)nc3ccccc23)CC1	none
NC(=O)CC(NC(=O)c1ccccc1)c1ccc(NC2CCCCC2)c([N+](=O)[O-])c1 (stereo unspecified)	none
Cn1cccc1C(=O)NC(=O)COC(=O)c1cc(Cl)ccc1[N+](=O)[O-]	none
CCOc1cccc(OCCOCCN(C)C)c1	none
COc1ccccc1CNC(=O)c1cc(C2CC2)nc2c1cnn2C(C)C	none
O=c1[nH]cc(NCc2ccccc2)c(=O)[nH]1	none
O=[N+]([O-])/C(C(=C(Cl)Cl)N1CCN(Cc2ccccc2)CC1)=C1\NCCN1Cc1ccc(Cl)nc1	M1 antag 43
